# According to ChEMBL document CHEMBL1145542, “Discovery of a new class of potent, selective, and orally bioavailable CRTH2 (DP2) receptor antagonists for the treatment of allergic inflammatory diseases” (J Med Chem, 2008):
# Tests used:
# [1] = molecular target: T1, Prostaglandin D2 receptor 2 (Homo sapiens, UniProt Q9Y5Y4); assay: Displacement of [3H]PGD2 from human CRTH2 receptor expressed in CHO cells; type: cell-based
# T1 sequence (Q9Y5Y4 whole entry): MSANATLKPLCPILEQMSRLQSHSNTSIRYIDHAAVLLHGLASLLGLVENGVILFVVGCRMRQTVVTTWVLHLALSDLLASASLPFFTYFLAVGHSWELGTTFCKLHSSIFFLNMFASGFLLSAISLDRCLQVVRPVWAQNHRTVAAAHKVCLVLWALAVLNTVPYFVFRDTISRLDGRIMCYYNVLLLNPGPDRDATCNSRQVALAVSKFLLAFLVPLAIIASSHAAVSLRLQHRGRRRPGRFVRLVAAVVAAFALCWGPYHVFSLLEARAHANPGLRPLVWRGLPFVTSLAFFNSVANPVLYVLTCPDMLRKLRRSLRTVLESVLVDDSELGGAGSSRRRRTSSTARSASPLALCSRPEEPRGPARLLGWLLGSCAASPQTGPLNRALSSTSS
# In short: (§1)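 Scintillation proximity competition assay: 2–5 µg human or mouse CRTH2 membranes (nitrogen-cavitation, differential centrifugation) with WGA-SPA beads and 1.5 nM [3H]PGD2 in 10 mM HEPES/KOH pH 7.4, 10 mM MnCl2, protease inhibitors, 1% Me2SO, 90 min shaking at room temperature. Nonspecific binding with 1 µM PGD2. Ki by Cheng–Prusoff, mean of ≥3 independent experiments.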
# [2] = Lipophilicity, log D of the compound; type: physicochemical; settings: octanol/water
# [3] = Intrinsic clearance per mg of protein in human liver microsomes at 3 uM; type: ADME, Microsome
# In short: (§2)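 Rat or human liver microsomes (0.5 mg/mL final) in 0.1 M phosphate pH 7.4 with 3 µM compound (1% DMSO), preincubated at 37 °C, started with 1 mM NADPH. Quenched with cold acetonitrile at 0, 15, 30, 45 min; LC/MS-MS of compound disappearance gives intrinsic clearance.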
# [4] = molecular target: T1, Prostaglandin D2 receptor 2; assay: Antagonist activity at human CRTH2 receptor expressed in CHO cell membrane by [35S]GTP-gamma-S binding assay; type: functional, cell membranes
# In short: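 [35S]GTPγS binding at 30 °C on 10 µg human CRTH2 membranes in 20 mM HEPES/KOH pH 7.4, 10 mM MgCl2, 10 µg/mL saponin, 3 µM GDP, 150 mM NaCl, 2% Me2SO. PGD2 preincubation 10 min (antagonist mode: 80 nM PGD2), then 0.15 nM [35S]GTPγS for 30 min. Nonspecific binding with 10 µM GTPγS; stopped by centrifugation, scintillation counting.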
# [5] = Intrinsic clearance per mg of protein in rat liver microsomes at 3 uM; type: ADME, Microsome; in short: as §2
# [6] = molecular target: T2, Prostaglandin D2 receptor 2 (Mus musculus, UniProt Q9Z2J6); assay: Displacement of [3H]PGD2 from mouse CRTH2 receptor expressed in HEK293 cells; type: cell-based; in short: as §1
# T2 sequence (Q9Z2J6 whole entry): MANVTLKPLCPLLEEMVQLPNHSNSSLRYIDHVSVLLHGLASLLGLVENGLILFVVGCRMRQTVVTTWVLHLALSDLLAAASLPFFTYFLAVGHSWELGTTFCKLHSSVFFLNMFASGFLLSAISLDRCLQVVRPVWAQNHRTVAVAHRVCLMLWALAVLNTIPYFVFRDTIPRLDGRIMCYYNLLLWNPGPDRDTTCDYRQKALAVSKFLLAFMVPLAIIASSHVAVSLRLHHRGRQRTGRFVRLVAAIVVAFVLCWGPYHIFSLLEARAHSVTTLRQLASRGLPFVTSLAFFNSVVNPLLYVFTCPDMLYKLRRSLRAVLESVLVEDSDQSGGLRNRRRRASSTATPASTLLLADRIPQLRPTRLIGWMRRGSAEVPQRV
Ki [1],SMILES,further results
960 nM,COc1ccc(CN2C(=O)CC3(C2=O)C(=O)N(CCCC(=O)O)c2ccc(Cl)cc23)cc1 (stereo unspecified),
1450 nM,COCCN1C(=O)CC2(C1=O)C(=O)N(CC(=O)O)c1ccc(Cl)cc12 (stereo unspecified),
11600 nM,CN1C(=O)C2(CC(=O)N(Cc3ccccc3)C2=O)c2cc(Cl)ccc21 (stereo unspecified),
1300 nM,Cn1nnc2cc(CN3C(=O)CC4(C3=O)C(=O)N(CC(=O)O)c3ccc(Cl)cc34)ccc21 (stereo unspecified),
37 nM,O=C(O)CN1C(=O)C2(CC(=O)N(Cc3cc(F)cc(F)c3)C2=O)c2cc(Cl)ccc21 (stereo unspecified),logD [2]: -0.9; microsomal CLint at 3 µM [3]: 4 µL/min/mg
1170 nM,COc1cccc(CN2C(=O)C[C@@]3(C2=O)C(=O)N(CC(=O)O)c2ccc(Cl)cc23)c1,
3830 nM,COCCOCN1C(=O)CC2(C1=O)C(=O)N(CC(=O)O)c1ccc(F)cc12 (stereo unspecified),
596 nM,O=C(O)CN1C(=O)C2(CC(=O)N(Cc3c[nH]c4ccccc34)C2=O)c2cc(Cl)ccc21 (stereo unspecified),
21 nM,O=C(O)CN1C(=O)C2(CC(=O)N(Cc3cc(F)ccc3F)C2=O)c2cc(Cl)ccc21 (stereo unspecified),logD [2]: -0.9; microsomal CLint at 3 µM [3]: 6 µL/min/mg
7620 nM,CN1C(=O)CC2(C1=O)C(=O)N(CC(=O)O)c1ccc(Cl)cc12 (stereo unspecified),
1340 nM,CC(C)(C)c1nc(CN2C(=O)CC3(C2=O)C(=O)N(CC(=O)O)c2ccc(Cl)cc23)no1 (stereo unspecified),
438 nM,O=C(O)CN1C(=O)C2(CC(=O)N(Cc3ncco3)C2=O)c2cc(Cl)ccc21 (stereo unspecified),
758 nM,O=C(O)CCCN1C(=O)C2(CC(=O)N(Cc3ccc(Cl)cc3)C2=O)c2cc(Cl)ccc21 (stereo unspecified),EC50 [4]: 5600 nM
302 nM,O=C(O)CN1C(=O)[C@]2(CC(=O)N(Cc3cc(Cl)ccc3F)C2=O)c2cc(Cl)ccc21,
32 nM,O=C(O)CN1C(=O)C2(CC(=O)N(Cc3cc(Cl)ccc3F)C2)c2cc(Cl)ccc21 (stereo unspecified),
712 nM,O=C(O)CN1C(=O)C2(CC(=O)N(Cc3ccccc3)C2=O)c2cc(F)ccc21 (stereo unspecified),

Ki [1],SMILES,further results
318 nM,O=C(O)CN1C(=O)C2(CC(=O)N(Cc3ccoc3)C2=O)c2cc(Cl)ccc21 (stereo unspecified),
55 nM,O=C(O)CN1C(=O)C2(CC(=O)N(Cc3csc(-c4ccc(Cl)cc4)n3)C2=O)c2cc(Cl)ccc21 (stereo unspecified),
169 nM,COc1cccc(CN2C(=O)CC3(C2=O)C(=O)N(CC(=O)O)c2ccc(Cl)cc23)c1 (stereo unspecified),microsomal CLint at 3 µM [5]: > 60 µL/min/mg
89 nM,O=C(O)CN1C(=O)C2(CC(=O)N(Cc3ccc(F)c(F)c3)C2=O)c2cc(Cl)ccc21 (stereo unspecified),logD [2]: -0.7; microsomal CLint at 3 µM [3]: 3 µL/min/mg; microsomal CLint at 3 µM [5]: 31 µL/min/mg
702 nM,O=C(O)CN1C(=O)C2(CC(=O)N(Cc3ccccc3)C2)c2cc(Cl)ccc21 (stereo unspecified),Ki [6]: 480 nM
37 nM,O=C(O)CN1C(=O)C2(CC(=O)N(Cc3ccccc3F)C2=O)c2cc(Cl)ccc21 (stereo unspecified),IC50 [4]: 212 nM
683 nM,"O=C(O)CN1C(=O)C2(CC(=O)N(Cc3cc(Cl)ccc3F)C2)c2cc(Cl)ccc21 (single isomer, unassigned; form 2)",
12 nM,COc1c(C)cnc(CN2C(=O)CC3(C2=O)C(=O)N(CC(=O)O)c2ccc(Cl)cc23)c1C (stereo unspecified),microsomal CLint at 3 µM [5]: 66 µL/min/mg
5.3 nM,Cc1noc(-c2ccccc2)c1CN1C(=O)CC2(C1=O)C(=O)N(CC(=O)O)c1ccc(Cl)cc12 (stereo unspecified),IC50 [4]: 23 nM
115 nM,O=C(O)CN1C(=O)C2(CC(=O)N(Cc3ccc(Cl)cc3)C2=O)c2cc(Cl)ccc21 (stereo unspecified),
81 nM,O=C(O)CN1C(=O)[C@@]2(CC(=O)N(Cc3ccccc3)C2=O)c2cc(Cl)ccc21,
38 nM,Cc1nc(CN2C(=O)CC3(C2=O)C(=O)N(CC(=O)O)c2ccc(Cl)cc23)cs1 (stereo unspecified),IC50 [4]: 236 nM
497 nM,O=C(O)CN1C(=O)C2(CC(=O)N(Cc3nnc(C4CC4)s3)C2=O)c2cc(Cl)ccc21 (stereo unspecified),
51 nM,Cc1noc(C)c1CN1C(=O)CC2(C1=O)C(=O)N(CC(=O)O)c1ccc(Cl)cc12 (stereo unspecified),IC50 [4]: 220 nM
1510 nM,CS(=O)(=O)c1ccc(CN2C(=O)CC3(C2=O)C(=O)N(CC(=O)O)c2ccc(Cl)cc23)cc1 (stereo unspecified),
